Measurements as given in PMC5598417 (Toxicology Reports, 2014).

What was measured:
[1] = test system: MA-10 cells; assay: Expression of steroidogenic genes in MA-10 cells; format: cell-based, murine; details: 6-h exposure; conazole 10 μM
[2] = test system: MA-10 cells; assay: Reactive oxygen species assay; format: cell-based, murine; details: for ROS formation compared with vehicle-treated control cells: 100 μM, 48-h exposure
In short: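 MA-10 cells seeded at 7.5 × 10^4 cells/well in gelatin-coated plates 24 h beforehand, loaded with H2-DCFDA (10 μM, 2 h, 37 °C), then washed twice in warm PBS. Exposure to 0.01–100 μM in serum-free, phenol red-free DMEM/F-12 (≤0.1% DMSO) for up to 48 h. Fluorescence read at 485/530 nm at 0, 1, 24 and 48 h and expressed as % of time-matched control. Positive controls were H2O2 20 mM (1 h) and rotenone 100 μM (24/48 h). Three independent experiments, quadruplicates.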

[3] = humans; cited from earlier work
[4] = test system: MA-10 cells; assay: Basal testosterone secretion by MA-10 Leydig cells; format: cell-based, murine; details: for decrease of basal T secretion compared with vehicle-treated control cells: 10 μM; for decrease of basal T secretion compared with vehicle-treated control cells / T secretion, concentration curves without LH: 48 h; for T secretion, concentration curves without LH: SU10603 0.05-1 μM, FLUS or TEBU 0.3-10 μM, Supplementary Fig. 1; for T secretion by MA-10 cells compared with vehicle-control: basal T secretion, conazole 10 μM
[5] = target: T1, androgen receptor (AR) (Homo sapiens, UniProt P10275); format: cell-based; details: BMR25%FLUT/BMR25%FLUT conazole
T1 sequence (P10275 1-920): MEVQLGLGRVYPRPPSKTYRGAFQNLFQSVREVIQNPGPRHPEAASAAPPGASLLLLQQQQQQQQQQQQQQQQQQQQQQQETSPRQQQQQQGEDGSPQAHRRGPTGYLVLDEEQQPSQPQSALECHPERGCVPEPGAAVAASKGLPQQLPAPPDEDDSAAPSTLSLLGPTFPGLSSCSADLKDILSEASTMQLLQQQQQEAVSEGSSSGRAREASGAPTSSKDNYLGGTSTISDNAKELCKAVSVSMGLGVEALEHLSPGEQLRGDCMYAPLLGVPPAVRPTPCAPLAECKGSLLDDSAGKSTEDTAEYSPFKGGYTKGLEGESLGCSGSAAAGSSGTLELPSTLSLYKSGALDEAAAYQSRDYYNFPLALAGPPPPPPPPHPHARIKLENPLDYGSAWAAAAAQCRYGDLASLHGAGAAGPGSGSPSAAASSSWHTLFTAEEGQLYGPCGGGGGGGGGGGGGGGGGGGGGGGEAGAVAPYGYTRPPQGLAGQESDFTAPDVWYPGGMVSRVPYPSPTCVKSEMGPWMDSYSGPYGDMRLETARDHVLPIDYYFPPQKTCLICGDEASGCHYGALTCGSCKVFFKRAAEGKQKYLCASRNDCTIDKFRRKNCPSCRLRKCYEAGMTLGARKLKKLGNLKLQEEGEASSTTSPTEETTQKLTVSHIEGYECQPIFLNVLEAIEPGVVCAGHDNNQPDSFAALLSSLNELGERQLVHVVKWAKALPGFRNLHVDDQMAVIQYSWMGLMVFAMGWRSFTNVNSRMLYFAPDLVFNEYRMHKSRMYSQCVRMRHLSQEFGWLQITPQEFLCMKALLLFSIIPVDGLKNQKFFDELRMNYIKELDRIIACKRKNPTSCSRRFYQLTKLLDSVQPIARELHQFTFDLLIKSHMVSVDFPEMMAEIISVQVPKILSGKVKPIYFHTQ

[6] = test system: MA-10 cells; assay: Expression of cholesterol biosynthesis genes in MA-10 cells; format: cell-based, murine; details: 6-h exposure; cAMP 100 μM, conazole 10 μM
[7] = test system: MA-10 cells; assay: LH-induced testosterone secretion by MA-10 Leydig cells; format: cell-based, murine; details: read-out: IC50 of T secretion inhibition in combination with LH; LH 10 ng/mL; 48-h exposure
[8] = cited from earlier work

SMILES	gene expression of five steroidogenic genes (StAR, Cyp11A1, Cyp17A1, 3β-HSD1, 17β-HSD3) [1]	ROS formation compared with vehicle-treated control cells [2]	decrease of basal T secretion compared with vehicle-treated control cells [4]	further results
CC(C1CC1)C(O)(Cn1cncn1)c1ccc(Cl)cc1 (centres unmarked) [CYPRO, Cyproconazole]	did not significantly affect	did not significantly change		
OC(Cn1cncn1)(Cn1cncn1)c1ccc(F)cc1F [FLUC, Fluconazole, reference compound]		did not significantly change		Tmax [3]: approximately 2 h
C[Si](Cn1cncn1)(c1ccc(F)cc1)c1ccc(F)cc1 [FLUS, Flusilazole]	did not significantly affect	1.2 fold	more than 50%	T secretion, concentration curves without LH [4]: concentration-dependently inhibited T secretion
CCCCC(O)(Cn1cncn1)c1ccc(Cl)cc1Cl (centres unmarked) [HEXA, Hexaconazole]		1.2 fold	more than 50%	REP (relative effect potency as compared to flutamide) [5]: 0.26; T secretion by MA-10 cells compared with vehicle-control ([4]; 48-h exposure): 36%
CCCCC(C#N)(Cn1cncn1)c1ccc(Cl)cc1 (centres unmarked) [MYC, Myclobutanil]		did not significantly change		
CCCC(Cn1cncn1)c1ccc(Cl)cc1Cl (centres unmarked) [PEN, Penconazole]		did not significantly change		
CCCN(CCOc1c(Cl)cc(Cl)cc1Cl)C(=O)n1ccnc1 [PRO, Prochloraz]	did not significantly affect	1.3 fold	more than 50%	T secretion by MA-10 cells compared with vehicle-control ([4]; 48-h exposure): 23%; gene expression of Cyp51 in comparison with vehicle-treated cells [6]: 1.7 fold; gene expression of HMG-CoA red in comparison with vehicle-treated cells [6]: 1.9 fold
O=C1c2cc(Cl)ccc2CCC1c1cccnc1 (centres unmarked) [SU10603, reference compound]				decrease of T secretion compared to vehicle-treated cells ([4]; SU10603 1 μM, 48-h exposure): 82%; T secretion, concentration curves without LH [4]: concentration-dependently inhibited T secretion; IC50 [7]: 500 nM
CC(C)(C)C(O)(CCc1ccc(Cl)cc1)Cn1cncn1 (centres unmarked) [TEBU, Tebuconazole]	did not significantly affect	1.4 fold	more than 50%	elimination half-life in soil [8]: approximately 800 days; T secretion, concentration curves without LH [4]: concentration-dependently inhibited T secretion; gene expression of Por in comparison with vehicle-treated cells [6]: 0.8 fold
CC(C)(C)C(=O)C(Oc1ccc(Cl)cc1)n1cncn1 (centres unmarked) [TRIA, Triadimefon]		did not significantly change		
CC1(C)CCC(=Cc2ccc(Cl)cc2)C1(O)Cn1cncn1 (centres unmarked) [TRIT, Triticonazole]		did not significantly change	more than 50%	REP (relative effect potency as compared to flutamide) [5]: 0.25; T secretion by MA-10 cells compared with vehicle-control ([4]; 48-h exposure): 44%
C=C(C)[C@H]1Cc2c(ccc3c2O[C@@H]2COc4cc(OC)c(OC)cc4[C@@H]2C3=O)O1 [rotenone, reference compound]				ROS production, % of the control ([2]; rotenone 100 μM, 48 h): 158 ± 18%
